Results published in ChEMBL document CHEMBL1759877, “Identification and evaluation of soft coral diterpenes as inhibitors of HIF-2α induced gene expression” (Bioorg Med Chem Lett, 2011).
pEC50, pIC50: −log10 of the molar value.

Legend:
[1] = target: Endothelial PAS domain-containing protein 1 (Homo sapiens, UniProt Q99814); assay: Inhibition of HIF-2alpha activity in human 786-O cells by luciferase assay; type: cell-based; conditions: for pEC50: read-out: EC50
Outline: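 Cells seeded at 5000 per well and allowed to attach overnight, then exposed to test samples or controls the next day. Incubation lasted one day so the HIF-2 signal could drop. Luciferin was then added to the cells and the luciferase signal read.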

[2] = Cytotoxicity against human 786-O cells by XTT assay; type: functional, cell-based; conditions: 786-0; for pIC50: Homo sapiens, read-out: IC50

Sequence of Endothelial PAS domain-containing protein 1 (Q99814 whole entry, the tested form may be a part): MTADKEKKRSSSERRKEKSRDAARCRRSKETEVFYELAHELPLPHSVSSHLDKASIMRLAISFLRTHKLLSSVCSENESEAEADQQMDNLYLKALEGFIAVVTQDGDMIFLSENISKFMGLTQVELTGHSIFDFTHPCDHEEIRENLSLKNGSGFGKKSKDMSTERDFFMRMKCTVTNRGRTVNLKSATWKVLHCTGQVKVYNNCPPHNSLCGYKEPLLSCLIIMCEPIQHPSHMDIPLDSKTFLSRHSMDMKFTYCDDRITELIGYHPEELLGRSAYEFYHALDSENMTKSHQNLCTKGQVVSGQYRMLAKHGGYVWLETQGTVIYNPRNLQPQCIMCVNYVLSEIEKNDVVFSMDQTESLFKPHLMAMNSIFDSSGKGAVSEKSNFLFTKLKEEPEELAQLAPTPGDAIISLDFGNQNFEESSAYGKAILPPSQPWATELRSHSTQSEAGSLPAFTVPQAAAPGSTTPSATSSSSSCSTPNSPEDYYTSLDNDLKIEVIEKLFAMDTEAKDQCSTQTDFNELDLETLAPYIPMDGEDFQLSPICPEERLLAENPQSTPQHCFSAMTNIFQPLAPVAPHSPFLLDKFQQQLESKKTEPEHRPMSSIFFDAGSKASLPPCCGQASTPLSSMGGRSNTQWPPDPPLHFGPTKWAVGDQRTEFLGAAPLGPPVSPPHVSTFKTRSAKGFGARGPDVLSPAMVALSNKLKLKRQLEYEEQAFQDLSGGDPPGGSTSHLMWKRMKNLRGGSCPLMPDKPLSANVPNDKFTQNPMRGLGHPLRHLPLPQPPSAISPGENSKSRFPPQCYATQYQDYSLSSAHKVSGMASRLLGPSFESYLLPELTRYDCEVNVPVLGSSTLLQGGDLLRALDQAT

Structure (SMILES) | EC50 [1] | pEC50 [1] | IC50 [2] | pIC50 [2]
C=C(C)[C@@H]1CC(=O)/C(C)=C/CC/C(C)=C/CC[C@]2(C)O[C@@H]2C1 |  | 3.97 |  | 3.83
C=C1CC/C=C(/C)CC[C@@H]2C([C@@H](OC(C)=O)[C@H](C=C(C)C)OC(C)=O)=CO[C@H](OC(C)=O)[C@@H]12 |  | 5.47 |  | 5.28
C=C1C[C@@H](O)/C=C(/C)CC[C@@H]2C([C@@H](OC(C)=O)[C@H](C=C(C)C)OC(C)=O)=CO[C@H](OC(C)=O)[C@@H]12 |  | 5.21 |  | 4.58
C=C1CC[C@H](OO)C(=C)CC[C@@H]2C([C@@H](OC(C)=O)[C@H](C=C(C)C)OC(C)=O)=CO[C@H](OC(C)=O)[C@@H]12 |  | 4.93 |  | 4.85

Now from value to compound, other results behind:

EC50 [1] | pEC50 [1] | Structure (SMILES) | IC50 [2] | pIC50 [2]
Not Active |  | C/C1=C\C=C(\C(C)C)CCC2=CCC[C@](C)(OC2=O)[C@H](O)CC1 | Not Active | 
 | 3.74 | CC1=C2CC/C(C)=C/CC[C@]3(C)O[C@@H]3CC/C(C)=C/[C@H]2OC1 |  | 3.54
Not Active |  | C/C1=C\CC[C@]2(C)O[C@@H]2CC/C(C)=C/C=C(/C(C)(C)O)CC1 | Not Active | 
Not Active |  | C=C(C)/C1=C/C=C(\C)CC[C@@H](O)[C@]2(C)CCC=C(CC1)C(=O)O2 (relative stereo) | Not Active | 
 | 3.83 | COC(C)(C)/C1=C/C=C(\C)CC[C@H]2O[C@@]2(C)CC/C=C(\C)CC1 (relative stereo) |  | 3.87
